Compound activity deposited in PubChem by The Scripps Research Institute Molecular Screening Center.
RORA inh: inhibitors of orphan receptor RORA, primary screen, cell-based, luminescence; inhibition, % at 10 µM; actives 0.43% (n = 65,000); Nuclear receptor ROR-alpha (Homo sapiens), P35398; CHO-K1 Gal4-RORA LBD luciferase reporter;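 active means inhibition above the mean of all tested compounds plus 3 SD, cut at about 52% in these data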
Target sequence (P35398 whole entry, looked up, the tested form may be a part): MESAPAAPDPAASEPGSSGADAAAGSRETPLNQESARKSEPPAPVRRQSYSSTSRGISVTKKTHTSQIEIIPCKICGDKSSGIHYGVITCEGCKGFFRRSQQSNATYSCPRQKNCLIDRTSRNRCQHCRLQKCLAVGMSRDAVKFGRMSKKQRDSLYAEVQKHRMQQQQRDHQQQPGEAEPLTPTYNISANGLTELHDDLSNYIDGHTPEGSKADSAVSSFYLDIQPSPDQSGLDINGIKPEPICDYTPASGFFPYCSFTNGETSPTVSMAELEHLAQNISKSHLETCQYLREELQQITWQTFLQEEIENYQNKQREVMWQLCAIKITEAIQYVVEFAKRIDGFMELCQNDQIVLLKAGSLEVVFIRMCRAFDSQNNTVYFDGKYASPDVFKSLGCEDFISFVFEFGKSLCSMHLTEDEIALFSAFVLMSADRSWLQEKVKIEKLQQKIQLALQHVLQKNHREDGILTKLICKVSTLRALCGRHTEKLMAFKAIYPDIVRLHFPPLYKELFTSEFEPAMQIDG
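Test system: CHO-K1 cells with Gal4-hRORA LBD fusion and pG5-luc reporter | Timing: 20 h compound treatment, 37 °C | Detection: Luminescence from basal luciferase reporter expression | Read-out basis: % inhibition of basal luciferase versus +RORA/-RORA DMSO controls | Repeats: One measurement per compound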
Each line names hits and unclear results; the compound was inactive in the other large screens. The sample as a whole holds a higher share of hits than the screen did.

COc1ccc(N2C(=O)CSC2c2ccc3c(c2)OCO3)c(OC)c1 (stereo unspecified)	none
COc1ccc(CCC(=O)NCc2cnn(C)c2)cc1	none
COC(=O)c1ccc(NC(=O)Cn2nc(SC)n(N)c2=S)cc1	none
COc1cc(NS(=O)(=O)c2ccc(C)cc2)c2ncccc2c1	RORA inh 85.0
O=C(O)c1cccc(S(=O)(=O)N2CCSCC2)c1	none
c1ccc(-c2noc(-c3cccc4ccccc34)n2)cc1	none
Cc1ccc(NC2=Nc3ccccc3CS2)cc1	RORA inh 61
COc1ccc(Nc2nccc3c2nnn3C)cc1	none
O=S(=O)(NC1CCCCCC1)c1cccc2cccnc12	none
CC1CC(C)CN(c2ncnc3c2cnn3-c2ccc(Cl)cc2)C1 (stereo unspecified)	none
CCCC(NS(=O)(=O)c1ccc(Br)cc1)C(=O)O (stereo unspecified)	none
CCOc1ccc(-c2noc(CCC(=O)O)n2)cc1	RORA inh 54
CCOc1ccc(-c2cc(C(=O)NCCCN3CCN(CC)CC3)c3ccccc3n2)cc1	none
Cc1ccc(S(=O)(=O)N2CCC(C(=O)N3CCC(C(=O)NCc4cccnc4)CC3)CC2)cc1	none
COc1ccc(CCNc2ncnc3c2oc2ccccc23)cc1OC	RORA inh 84.3
CCOC(=O)C1CCN(S(=O)(=O)C(F)(F)c2nc3ccccc3s2)CC1	none
CCCCNc1cc(=O)n(C)c(=O)[nH]1	none
CC1CCN(C(=O)CSc2nnc(-c3ccc(S(=O)(=O)N4CCOCC4)cc3)n2C)CC1	none
COCc1nc(-c2ccc(-c3ccccc3)nc2OC)no1	none
CC1=C(C#N)C(=O)OC(C)(C)C1	none
COc1ccc(Cn2c(C3CC3)nc3ccc(NC(=O)c4ccco4)cc3c2=O)cc1	none
COC(=O)c1cc2ccsc2n1CC(=O)Nc1cc(Cl)ccc1OC	none
O=C(O)c1cccc(COc2ccccc2Cl)c1	RORA inh 91.8
CNC(=O)CCc1nc(-c2ccc(C(C)(C)C)cc2)no1	RORA inh 89
O=c1nc(-c2ccccc2)cn[nH]1	none
COc1cccc(-n2c(SC)nnc2-c2cnccn2)c1	none
O=C(CSC1=NCCS1)Nc1ccnc2ccccc12	RORA inh 73.3
Cc1ccc(-c2cc3nc(C)cc(NCc4ccco4)n3n2)cc1	none
COc1cccc(NC(=O)CNC(C)CCC(C)C)c1 (stereo unspecified)	none
CCN(CC)C(=O)c1sc2nc(-c3ccc(OC)cc3)cn2c1C	none
COc1ccc(CCC(=O)Nc2ccc3c(c2)OCCO3)cc1	none
CC1Cc2nc(SCC(=O)OCc3ccccc3)n(C)c(=O)c2S1 (stereo unspecified)	none
CCN1C(=O)NC(c2cccnc2)C(C(=O)OC)=C1C (stereo unspecified)	none
CN1CCN(C(=O)CN(c2cccc(Cl)c2)S(=O)(=O)c2ccccc2)CC1	none
CCCN1C=CC(=C2C(=O)c3ccccc3C2=O)C=C1	RORA inh 91
O=C1CCn2nc(-c3ccc(Cl)cc3)cc2N1	none
Cc1occc1-c1nnc(SCC(=O)N2c3ccccc3CCc3ccccc32)n1C	none
CCOC(=O)N1CCN(C(=O)CSc2nnc(Cc3ccccc3)o2)CC1	none
O=C(O)CCCCCN1C(=O)CSC1=S	RORA inh 58.7
CC(OC(=O)c1ccco1)C(=O)NCc1cccs1 (stereo unspecified)	none
Nc1nc(-c2ccccc2)cc(-c2ccccc2O)n1	none
O=C(Nc1nnc(C(F)(F)F)s1)c1cccnc1	none
CCOC(=O)Cn1c(CCC(=O)O)ccc1-c1ccc(F)cc1	none
Cc1ccc(CC2(O)CC(C)N(C)CC2C)c(C)c1 (stereo unspecified)	none
CC(=O)c1c(C)[nH]c(C(=O)Nc2ccc(C)cn2)c1C	RORA inh 73
COc1ccc(C(=O)CN2CCN(c3ccc(F)cc3)CC2)cc1OC	none
O=C1COc2ccc(OCc3ccc(F)cc3)cc21	none
COc1cccc(-c2cc(C(F)(F)F)nc(NCc3ccco3)n2)c1	none
Nc1cc(C2CCCC2)nn1-c1ccccc1	none
O=C(CSc1nnc(-c2cccs2)n1-c1ccccc1)Nc1ccccc1	none
COc1cccc(NC(=O)CSc2nnc(-c3cc(C)n(-c4ccccc4)c3C)o2)c1	RORA inh 71.3
Cc1cccc(-c2noc(Cc3ccccc3)n2)c1	none
CCCCc1ccc(S(=O)(=O)Nc2cc(C)on2)cc1	none
CCOc1cccc(-c2nnc3sc(COc4ccc(Cl)cc4)nn23)c1	none
Cc1nc2nc(-c3cccs3)cn2nc1C	none
c1ccc(N2CCN(c3nc4cc5c(cc4s3)OCCO5)CC2)cc1	none
COC(=O)c1cc(COc2ccc3oc(C)c(C(=O)OC)c3c2)c(C)o1	none
COc1ccc(-c2cn3c(C)c(C(=O)NC(C)(C)C)sc3n2)cc1	none
COc1cc(NC(=O)CSc2nc(C)cs2)cc(OC)c1	none
CCCCC(=O)Nc1ccc(C(=O)N2CCCC(C(=O)OCC)C2)cc1 (stereo unspecified)	none
CCn1c(C)nc2cc(-c3nc4n(n3)Cc3ccccc3-4)ccc21	RORA inh 96
CC(C)C(=O)N1CCN(C2=NS(=O)(=O)c3ccccc32)CC1	none
COc1ccccc1CCC(=O)Nc1nc2ccccc2[nH]1	none
Cc1c(C)[n+](=O)c(-c2ccco2)c(C)n1[O-]	none
CCc1nnc2c3cnn(-c4ccc(C)c(C)c4)c3ncn12	none
COc1ccccc1-c1nnc(NC(=O)c2ccc(S(=O)(=O)N(C)C)cc2)o1	none
COc1ccc(-c2noc(-c3ccccc3Cl)n2)cc1OC	none
COc1ccc(-c2nnc(SCC(=O)Nc3ncc(C)s3)n2-c2ccccc2)cc1OC	none
C=CCn1c(CCNC(=O)C(C)(C)C)nc2ccccc21	none
CCN(Cc1ccccc1)S(=O)(=O)c1ccc(C(=O)Nc2nnc(-c3ccccc3OC)o2)cc1	none
CCCCC(=O)Nc1ccc(NC(=O)c2cccnc2)cn1	none
Clc1ccc(-c2nnc(NC3=NCCCCC3)o2)cc1	RORA inh 65.3
Cc1ccccc1NC(=O)N1CCCC(c2nc(-c3ccc(F)cc3)no2)C1 (stereo unspecified)	none
O=C(Nc1ccc(Cl)cc1)N1CC=CCC1	none
O=S(=O)(Cc1ccccc1)N1CCc2ccccc21	none
CC(=O)Nc1ccccc1OCC(=O)c1cc(C)n(Cc2cccs2)c1C	RORA inh 88.8
COc1ccc(NC(=O)CSc2nnc(Cn3c(=O)sc4ccccc43)n2C)c(OC)c1	none
Cc1cc(C)nc(SCC(=O)Nc2ccc(N3CCOCC3)c(Cl)c2)n1	RORA inh 53.1
CCCn1nnc(NC(=O)c2cc3ccccc3o2)n1	none
CC1=CC(=C2C(=O)c3ccccc3C2=O)C=C(C)O1	none
COc1ccc(OC)c2sc(NC(=O)c3ccc(S(=O)(=O)N(C)C)cc3)nc12	none
COc1ccc(S(=O)(=O)Nc2nnc(C(C)(C)C)s2)cc1	none
COc1cc(-c2nnc3sc(-c4cccnc4)nn23)cc(OC)c1OC	none
Brc1ccc(-c2cn3cccnc3n2)cc1	none
CC(=O)c1ccc(N2CCN(c3ccc(C(F)(F)F)cn3)CC2)cc1	RORA inh 54.5
